Data on 6 compounds can be found in article PMC4224617 (Chemistry & biology, 2014).

In one assay the target is T1, Plu2411 (Photorhabdus laumondii, UniProt Q7N4D0).
T1 sequence (Q7N4D0 1-259): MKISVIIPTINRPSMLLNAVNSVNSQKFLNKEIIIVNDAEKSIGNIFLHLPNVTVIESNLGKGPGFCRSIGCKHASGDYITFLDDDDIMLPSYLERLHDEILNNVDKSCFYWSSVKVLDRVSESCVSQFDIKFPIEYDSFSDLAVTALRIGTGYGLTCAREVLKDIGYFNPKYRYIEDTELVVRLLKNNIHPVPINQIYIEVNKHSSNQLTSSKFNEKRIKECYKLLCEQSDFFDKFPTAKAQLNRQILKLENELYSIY
Put plainly: LC/MS product detection, GT-only reaction. The assay is classed as biochemical. To be noted: α-UDP-GlcNAc as substrate.
Turning to `O=c1ccn([C@@H]2O[C@H](COP(=O)(O)OP(=O)(O)O)[C@@H](O)[C@H]2O)c(=O)[nH]1` [UDP], the “LC/MS product detection, GT-only reaction” value was “In the GT-only reaction, we could detect UDP and free Glc-NAc products”.

In the next assay the target is chicken egg white lysozyme (Gallus gallus, UniProt P00698). Put plainly: EnzChek fluorescent lysozyme assay, Dixon plot. The assay is classed as biochemical.
Chain of chicken egg white lysozyme (P00698 19-147): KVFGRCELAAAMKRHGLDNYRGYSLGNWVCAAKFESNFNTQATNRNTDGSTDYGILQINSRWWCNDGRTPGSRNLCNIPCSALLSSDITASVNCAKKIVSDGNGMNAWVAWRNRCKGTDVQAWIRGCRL
Settings: not given
In outline: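 Substrate: fluorescein-labelled Micrococcus lysodeikticus cells (DQ lysozyme substrate). Run according to the kit's instructions. Ki values determined for oligosaccharide test compounds.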
What is called Ki is the equilibrium dissociation constant of an inhibitor or competing ligand from its target. The compound `CC(=O)N[C@H]1[C@H](O[C@H]2[C@H](O)[C@@H](NC(C)=O)[C@@H]3OC[C@H]2O3)O[C@H](CO)[C@@H](O[C@@H]2O[C@H](COP(=O)(O)O)[C@@H](O)[C@H](O)[C@H]2N)[C@@H]1O` [compound 5, 5] came in with a Ki of 750 ± 410 µM.
For `CC(=O)N[C@H]1[C@@H]2OC[C@@H](O2)[C@@H](O[C@@H]2O[C@H](CO)[C@@H](O[C@@H]3O[C@H](CO)[C@@H](O)[C@H](O)[C@H]3NC(C)=O)[C@H](O)[C@H]2NC(C)=O)[C@@H]1O` [compound 2, 2], the Ki turned out to be 170 ± 130 µM.
In turn, `CC(=O)N[C@H]1[C@H](O[C@H]2[C@H](O)[C@@H](NC(C)=O)[C@@H]3OC[C@H]2O3)O[C@H](CO)[C@@H](O[C@@H]2O[C@H](CO)[C@@H](O)[C@H](O)[C@H]2N)[C@@H]1O` [compound 4, 4] gave a Ki of 400 ± 230 µM.
In turn, `CC(=O)N[C@H]1[C@@H]2OC[C@@H](O2)[C@@H](O[C@@H]2O[C@H](CO)[C@@H](O)[C@H](O)[C@H]2NC(C)=O)[C@@H]1O` [compound 1, 1] registered a Ki of 3590 ± 1290 µM.
`CC(=O)N[C@H]1[C@@H]2OC[C@@H](O2)[C@@H](O[C@@H]2O[C@H](CO)[C@@H](O[C@@H]3O[C@H](CO)[C@@H](O[C@@H]4O[C@H](CO)[C@@H](O)[C@H](O)[C@H]4NC(C)=O)[C@H](O)[C@H]3NC(C)=O)[C@H](O)[C@H]2NC(C)=O)[C@@H]1O` [compound 3, 3]: affinity was put at a Ki of 300 ± 270 µM.
